The source made the active and inactive calls. The calls are words filed in the database; no cut-off is given here.
Key:
HaCaT = assay: Cytostatic activity against human HaCaT cells after 72 hrs by MTT assay; assay type: ADME, cell-based
Method in brief: (§1)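 Monolayers in DMEM with 10% FBS, 2 mM L-glutamine and penicillin/streptomycin, 37 °C, 5% CO2. Seeded at 1–3 × 10^4 cells/ml, then compound added in tenfold dilutions (10⁻⁸–10⁻⁴ M) for 72 h. MTT read at 570 nm; percent growth taken against time-zero and untreated controls. IC50 by linear regression; quadruplicate, at least two experiments.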

[1] = tested on: Respiratory syncytial virus; assay: Antiviral activity against RSV infected in human cervix carcinoma cells assessed as inhibition of virus-induced cytopathic effect at 0.32 to 100 uM; assay type: functional, organism-based
Method in brief: (§2)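 Confluent cell cultures were infected with 100 CCID50 of virus in the presence of test compound at 100, 40, 8, 1.6 and 0.32 μM. Cytopathic effect was scored once it was complete in untreated infected controls.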

Coxsackievirus B4 [2] = assay: Antiviral activity against Coxsackievirus B4 infected in human cervix carcinoma cells assessed as inhibition of virus-induced cytopathic effect at 0.32 to 100 uM; assay type: functional, organism-based; method in brief: as §2
L1210 = assay: Cytostatic activity against mouse L1210 cells after 2 days by coulter counter analysis; assay type: functional, cell-based; conditions: L1210, 48 h
Method in brief: (§3)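 300,000–500,000 cells/ml mixed 1:1 with compound dilutions and incubated at 37 °C for 2 days (L1210) or 3 days (CEM, HeLa). Cell number counted with a Coulter counter; HeLa trypsinized before counting.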

CCRF-CEM = assay: Cytostatic activity against human CEM cells after 3 days by coulter counter analysis; assay type: functional, cell-based; conditions: 72 h; method in brief: as §3
HeLa = assay: Cytostatic activity against human HeLa cells after 3 days by coulter counter analysis; assay type: functional, cell-based; conditions: 72 h; method in brief: as §3
HCT-116 = assay: Cytostatic activity against human HCT116 cells after 72 hrs by MTT assay; assay type: functional, cell-based; conditions: HCT-116, 72 h; method in brief: as §1
MCF7 = assay: Cytostatic activity against human MCF7 cells after 72 hrs by MTT assay; assay type: functional, cell-based; conditions: MCF7, 72 h; method in brief: as §1
NCI-H460 = assay: Cytostatic activity against human NCI-H460 cells after 72 hrs by MTT assay; assay type: functional, cell-based; conditions: NCI-H460, 72 h; method in brief: as §1
Human alphaherpesvirus 1 = assay: Antiviral activity against HSV1 KOS infected in human lung fibroblast assessed as inhibition of virus-induced cytopathic effect at 0.32 to 100 uM; assay type: functional, organism-based; method in brief: as §2
Human alphaherpesvirus 2 = assay: Antiviral activity against HSV2 G infected in human lung fibroblast assessed as inhibition of virus-induced cytopathic effect at 0.32 to 100 uM; assay type: functional, organism-based; conditions: strain G; method in brief: as §2
Vaccinia virus = assay: Antiviral activity against Vaccinia virus infected in human lung fibroblast assessed as inhibition of virus-induced cytopathic effect at 0.32 to 100 uM; assay type: functional, organism-based; conditions: Orthopoxvirus vaccinia
[3] = tested on: Vesicular stomatitis virus; assay: Antiviral activity against VSV infected in human lung fibroblast assessed as inhibition of virus-induced cytopathic effect at 0.32 to 100 uM; assay type: functional, organism-based
Human respirovirus 3 = assay: Antiviral activity against Parainfluenza virus 3 infected in african green monkey Vero cells assessed as inhibition of virus-induced cytopathic effect at 0.32 to 100 uM; assay type: functional, organism-based; method in brief: as §2
[4] = tested on: Mammalian orthoreovirus 1; assay: Antiviral activity against Reovirus-1 infected in african green monkey Vero cells assessed as inhibition of virus-induced cytopathic effect at 0.32 to 100 uM; assay type: functional, organism-based; method in brief: as §2
Sindbis virus = assay: Antiviral activity against Sindbis virus infected in african green monkey Vero cells assessed as inhibition of virus-induced cytopathic effect at 0.32 to 100 uM; assay type: functional, organism-based; method in brief: as §2
Coxsackievirus B4 [5] = assay: Antiviral activity against Coxsackievirus B4 infected in african green monkey Vero cells assessed as inhibition of virus-induced cytopathic effect at 0.32 to 100 uM; assay type: functional, organism-based; method in brief: as §2
Punta Toro virus = assay: Antiviral activity against Punta Toro virus infected in african green monkey Vero cells assessed as inhibition of virus-induced cytopathic effect at 0.32 to 100 uM; assay type: functional, organism-based; method in brief: as §2
[6] = tested on: Vesicular stomatitis virus; assay: Antiviral activity against Vesicular stomatitis virus infected in human cervix carcinoma cells assessed as inhibition of virus-induced cytopathic effect at 0.32 to 100 uM; assay type: functional, organism-based
Method in brief: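 Confluent human cervix carcinoma (HeLa) cultures received 100 CCID50 of VSV together with the compound at 100, 40, 8, 1.6 or 0.32 μM. Cytopathicity was read at the point of full CPE in infected, untreated control wells.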

Felid alphaherpesvirus 1 = assay: Antiviral activity against Feline herpesvirus infected in feline CRFK cells assessed as inhibition of virus-induced cytopathic effect at 0.32 to 100 uM; assay type: functional, organism-based; method in brief: as §2
Feline coronavirus = assay: Antiviral activity against Feline coronavirus infected in feline CRFK cells assessed as inhibition of virus-induced cytopathic effect at 0.32 to 100 uM; assay type: functional, organism-based; method in brief: as §2
Influenza A virus [7] = assay: Antiviral activity against Influenza A virus H1N1 infected in MDCK cells assessed as inhibition of virus-induced cytopathic effect at 0.32 to 100 uM; assay type: functional, organism-based
Method in brief: (§4)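 Confluent MDCK monolayers were infected in the presence of the compound at 100, 40, 8, 1.6 and 0.32 μM. Viral cytopathicity was scored once it was complete in untreated infected control cultures.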

Influenza A virus [8] = assay: Antiviral activity against Influenza A virus H3N2 infected in MDCK cells assessed as inhibition of virus-induced cytopathic effect at 0.32 to 100 uM; assay type: functional, organism-based; method in brief: as §4
Influenza B virus = assay: Antiviral activity against Influenza B virus infected in MDCK cells assessed as inhibition of virus-induced cytopathic effect at 0.32 to 100 uM; assay type: functional, organism-based; method in brief: as §4
[9] = tested on: Human immunodeficiency virus 1; assay: Antiviral activity against HIV1 3B infected in human CEM cells assessed as inhibition of virus-induced CEM giant cell formation at 0.32 to 100 uM after 4 days; assay type: functional, organism-based; conditions: CCRF-CEM
Method in brief: (§5)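 CEM cells (~3 × 10^5 cells/cm³) exposed to 100 CCID50/ml of virus and seeded into wells holding compound dilutions. Incubated 4 days at 37 °C, then giant cell formation examined microscopically.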

[10] = tested on: Human immunodeficiency virus 2; assay: Antiviral activity against HIV2 ROD infected in human CEM cells assessed as inhibition of virus-induced CEM giant cell formation at 0.32 to 100 uM after 4 days; assay type: functional, organism-based; conditions: ISOLATE ROD, CCRF-CEM; method in brief: as §5
[11] = tested on: Radical scavenging activity; assay: Antioxidant activity assessed as DPPH free radical scavenging activity at 100 uM after 20 mins by spectrophotometric analysis; assay type: functional
Method in brief: (§6)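 0.05 mM DPPH in absolute ethanol mixed with an equal volume of compound in DMSO (final 100 μM). Shaken and left 20 or 60 min, then absorbance read at 517 nm and percent activity calculated. Three replicates, averaged.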

[12] = tested on: Radical scavenging activity; assay: Antioxidant activity assessed as DPPH free radical scavenging activity at 100 uM after 60 mins by spectrophotometric analysis; assay type: functional; method in brief: as §6
[13] = Antioxidant activity assessed as inhibition of AAPH-induced linoleic acid lipid peroxidation by measuring conjugated diene hydroperoxide level; assay type: functional; set-up: concentration or dose not given beside the values; conditions: dose or concentration not given here
Method in brief: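 Linoleic acid sodium salt (10 μL of 16 mM) in 0.05 M phosphate buffer pH 7.4 at 37 °C. Oxidation started under air with 50 μL of 40 mM AAPH. Conjugated diene hydroperoxide formation followed as absorbance rise at 234 nm; control contains the same DMSO level. At least triplicate.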

Glycine max = assay: Inhibition of soybean LOX assessed as conversion of sodium linoleate to 13- hydroperoxylinoleic acid at 100 uM

SMILES	IC50 (HaCaT) [µM]	inhibition [1]	inhibition (Coxsackievirus B4 [2])	IC50 (L1210) [µM]	IC50 (CCRF-CEM) [µM]	IC50 (HCT-116) [µM]	IC50 (MCF7) [µM]	IC50 (NCI-H460) [µM]	inhibition (Human alphaherpesvirus 1)	inhibition (Human alphaherpesvirus 2)	inhibition (Vaccinia virus)	inhibition [3]	inhibition (Human respirovirus 3)	inhibition [4]	inhibition (Sindbis virus)	inhibition (Coxsackievirus B4 [5])	inhibition (Punta Toro virus)	inhibition [6]	inhibition (Felid alphaherpesvirus 1)	inhibition (Feline coronavirus)	further results
O=c1[nH]cc(F)c(=O)[nH]1 [FLUOROURACIL]	0.3																				
CC(C(=O)NNC(=O)NC1CCCCC1)c1cccc(Oc2ccccc2)c1 (stereo not given)	19	inactive	inactive	35	53	22	17	24	inactive	inactive	inactive	inactive	inactive	inactive	inactive	inactive	inactive	inactive	inactive	inactive	IC50 (HeLa): 48 µM; inhibition (Influenza A virus [7]): inactive; inhibition (Influenza A virus [8]): inactive; inhibition (Influenza B virus): inactive; inhibition [9]: inactive; inhibition [10]: inactive; Activity [11]: 19%; Activity [12]: 22%; inhibition [13]: 63%; inhibition (Glycine max): 13%
CC(C(=O)NNC(=O)NCC1CCCCC1)c1cccc(Cc2ccccc2)c1 (stereo not given)	12	inactive	inactive	22	20	16	18	18	inactive	inactive	inactive	inactive	inactive	inactive	inactive	inactive	inactive	inactive	inactive	inactive	inhibition (Influenza A virus [7]): inactive; inhibition (Influenza A virus [8]): inactive; inhibition (Influenza B virus): inactive; inhibition [9]: inactive; inhibition [10]: inactive; Activity [11]: 5%; Activity [12]: 12%; inhibition [13]: 61%; inhibition (Glycine max): 9%

Reference: ChEMBL document CHEMBL2010803, “Novel NSAID 1-acyl-4-cycloalkyl/arylsemicarbazides and 1-acyl-5-benzyloxy/hydroxy carbamoylcarbazides as potential anticancer agents and antioxidants” (Eur J Med Chem, 2012)
